LYPLA2 inh: LYPLA2 inhibitors, primary screen, counter-screen for PME1 inhibitor project, biochemical, fluorescence polarization, FP-Rh probe ABPP. Acyl-protein thioesterase 2 (Homo sapiens), O95372. 320,000 tested, 0.38% active. inhibition, % at 5.9 µM. recombinant LYPLA2. AID 2177, 2009;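 active = inhibition above the screen-wide mean plus 3 SD, limit set per campaign, cut at about 26% in these data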;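 also: 0% = LYPLA2 with DMSO and 100% = wells lacking LYPLA2 enzyme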
Target sequence (O95372 whole entry, looked up): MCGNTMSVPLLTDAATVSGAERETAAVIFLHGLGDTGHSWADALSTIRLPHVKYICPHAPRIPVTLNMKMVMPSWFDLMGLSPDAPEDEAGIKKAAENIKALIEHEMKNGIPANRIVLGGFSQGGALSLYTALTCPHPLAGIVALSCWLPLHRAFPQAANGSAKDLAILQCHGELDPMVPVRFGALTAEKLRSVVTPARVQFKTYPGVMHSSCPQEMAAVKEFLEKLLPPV
PAD4 inh: human PAD4 inhibitors, primary screen, biochemical, fluorescence polarization, 1536-well format | Protein-arginine deiminase type-4 (Homo sapiens), Q9UM07 | recombinant PAD4, RCA probe fluorescence polarization | inhibition, % at 6.36 µM | 330,000 tested, 0.41% active;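 active = percent inhibition above a cutoff equal to the mean of all tested compounds plus 3 SD, cut at about 15% in these data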;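 also: 0% = PAD4 with RCA probe and DMSO and 100% = probe without PAD4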
LYPLA1 inh: LYPLA1 inhibitors, primary screen, counter-screen for PME1 inhibitor project, biochemical, fluorescence polarization, FP-Rh probe ABPP; Acyl-protein thioesterase 1 (Homo sapiens), O75608; recombinant LYPLA1; inhibition, % at 5.9 µM; 320,000 tested, 0.16% active;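 active = inhibition above the mean of all tested compounds plus 3 SD, set per campaign, cut at about 14% in these data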;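 also: inhibitors block serine hydrolase probe labeling of LYPLA1 so polarization falls; 0% = enzyme with DMSO and 100% = wells lacking LYPLA1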
Target sequence (O75608 whole entry, looked up): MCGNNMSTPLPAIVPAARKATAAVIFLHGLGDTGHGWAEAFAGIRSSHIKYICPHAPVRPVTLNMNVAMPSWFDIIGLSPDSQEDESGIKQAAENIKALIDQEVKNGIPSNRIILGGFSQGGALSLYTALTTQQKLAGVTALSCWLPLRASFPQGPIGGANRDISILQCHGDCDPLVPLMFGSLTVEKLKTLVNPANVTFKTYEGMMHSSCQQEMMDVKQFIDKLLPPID
RBBP9 inhibitor: human RBBP9 inhibitors, primary screen, biochemical, fluorescence polarization, FP-Rh probe, HTS | Serine hydrolase RBBP9 (Homo sapiens), O75884 | recombinant RBBP9 | inhibition, % at 7.94 µM | 220,000 tested, 0.2% active | AID 1515, 2009;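 active = inhibition above the campaign mean of all tested compounds plus 3 SD, cut at about 14% in these data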;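 also: plate controls were DMSO wells with RBBP9 for no effect and wells lacking RBBP9 protein for full effect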
Target sequence (O75884 whole entry, looked up): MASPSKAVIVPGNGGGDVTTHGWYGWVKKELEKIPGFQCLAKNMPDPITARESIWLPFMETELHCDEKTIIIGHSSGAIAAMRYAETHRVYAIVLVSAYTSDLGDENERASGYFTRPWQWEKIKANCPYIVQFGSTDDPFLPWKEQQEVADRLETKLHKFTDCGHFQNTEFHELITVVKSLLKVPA
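Controls: DMSO-treated enzyme wells and wells lacking RBBP9 | Material: RBBP9 protein | Technique: Fluorescence polarization | Replication: Single well per compound, no replicates | Buffer or medium: Tris-NaCl-Pluronic buffer, pH 8.0 | Timing: 30 min compound preincubation, 45 min probe labeling, 25 °C | Read-out basis: Percent inhibition from mP, scaled between DMSO and no-protein wells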
Fam108B counter: mouse Fam108B serine hydrolase inhibitors, primary screen, counter-screen for RBBP9 inhibitor project, biochemical, fluorescence polarization | recombinant Fam108B, FP-Rh probe fluorescence polarization | inhibition, % at 9.51 µM | 300,000 tested, 0.33% active | AID 1947, 2009;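 active = inhibition above the screen mean inhibition plus 3 SD, computed separately per campaign, cut at about 18% in these data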;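 also: inhibitors lower polarization as less probe binds the enzyme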
PME-1 inh: PME-1 inhibitors via competitive probe labeling, primary screen, biochemical, fluorescence polarization, FP-Rh probe, HTS. recombinant PME-1. inhibition, % at 5.9 µM. 320,000 tested, 0.53% active. AID 2130, 2009;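 active = inhibition above the campaign mean of all compounds plus 3 SD, cut at about 26% in these data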;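 also: competitive labeling of PME-1 active site by serine hydrolase directed probe; 0% = PME-1 with DMSO and 100% = wells lacking PME-1 enzyme; inhibitors block probe labeling so polarization falls and inhibition rises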
RBBP9 inh conf: human RBBP9 inhibitors, retest, confirmation, biochemical, fluorescence polarization, FP-Rh probe, triplicate. shares compounds with RBBP9 inhibitor. recombinant RBBP9. inhibition, % at 7.94 µM. 410 tested, 36% active. AID 1537, 2009;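 active = inhibition above the hit cutoff derived for the primary screen, cut at about 15% in these data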;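 also: 0% = RBBP9 with DMSO and 100% = wells lacking RBBP9 protein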
Starred values were filed as active, the others as inactive; · = no result given. Hits are enriched below; roughly 1.3% of the tested compounds scored in any of these assays.

SMILES	LYPLA2 inh	PAD4 inh	LYPLA1 inh	RBBP9 inhibitor	Fam108B counter	PME-1 inh	others
COc1cccc(CN2CC(C(=O)NCCOc3cccnc3)CCC2=O)c1 (stereo not drawn)	3	-4	2	·	2	4
COc1cc(NC(=O)CSc2nccc(C)n2)c(C)cc1[N+](=O)[O-]	0	0	-1	-8	4	1
CC(C)(C)OC(=O)NCCc1nnc(SCc2c(Cl)cccc2Cl)o1	9	0	2	-8	2	-1
CCCCN(CC)CCCNC(=O)c1cn(CC)c2ccc(S(=O)(=O)N3CCc4ccccc4C3)cc2c1=O	-8	6	1	8	-1	36*
COc1ccc(S(=O)(=O)Nc2ccc(NC(C)=O)cc2)cc1[N+](=O)[O-]	2	-2	-2	0	4	-3
Cc1cc(O)c(-c2cc(O)c(C)cc2O)cc1O	-1	-1	0	47*	1	1	RBBP9 inh conf=73*
CSc1nnc(CCCCCCCCc2nnc(SC)o2)o1	10	-2	1	16*	-4	1	RBBP9 inh conf=3
CCN(c1ccccc1)S(=O)(=O)c1ccc(OC)c(NC(=O)CNC)c1	-4	-13	0	0	-5	-4
CC(/C=N\NC(=O)Cn1cncn1)=C/c1ccc(C(C)C)cc1	0	-1	2	-6	0	1
CCOC(=O)c1c(OCC)[nH]c2c1cc(O)c1ccccc12	-4	-13	-6	-8	9	39*
CC(C)c1ccccc1NC(=O)CNCCc1ccc(C(F)(F)F)cc1	-1	-3	2	17*	3	26	RBBP9 inh conf=4
COCCn1c(SCCCC(=O)c2ccc(Br)cc2)nnc1-c1ccncc1	-5	-4	1	-11	-1	-4
O=C(NCc1ccco1)C1CC(c2cccc([N+](=O)[O-])c2)=NO1 (stereo not drawn)	0	4	1	17*	-1	3	RBBP9 inh conf=4
O=C1C=CC(=O)N1CCNc1ncc(C(F)(F)F)cc1Cl	·	·	·	33*	·	·	RBBP9 inh conf=31*
COc1cc(-c2nc3ccccn3c2/N=C/c2ccc(F)cc2)ccc1O	-5	1	-3	16*	9	-5	RBBP9 inh conf=11
Nc1ccccc1NC(=O)NC(=O)c1ccccc1	-2	1	-4	·	5	-3
CC1OC2(C)OC(=N)C1(C#N)C(C#N)(C#N)C2c1ccccc1 (stereo not drawn)	15	25*	11	-9	14	16
COc1ccc(OCc2nn3c(-c4ccccn4)nnc3s2)cc1	2	-4	-5	15*	0	6	RBBP9 inh conf=1
Nc1nc(SCC(=O)N2CCCCCC2)[nH]c(=O)c1NC(=O)c1ccco1	-1	-2	1	15*	2	0	RBBP9 inh conf=64*
COc1cc(/C=N/Nc2ccccn2)ccc1O	-5	4	1	-6	0	-6
COc1ccc(N=Nc2nc3ccc(Br)cc3n2C)cc1	-1	3	-4	7	3	41*
O=C(O)c1ccc(NC2=C/C(=N/S(=O)(=O)c3ccccc3)c3ccccc3C2=O)cc1	·	·	·	0	·	·
Cn1c(=O)c(NC2CCCCC2)c2c3c(cccc31)C(=O)c1ccccc1-2	·	·	·	-2	·	·
CCCCn1c(SCC(=O)N2CCCC2)nc2cc(S(N)(=O)=O)ccc21	1	3	3	1	0	1
COc1ccc(-n2c(Cc3cccn3C)nnc2SCC(=O)NC2CCCC2)cc1	-6	-9	0	19*	-2	-3	RBBP9 inh conf=2
SMILES	LYPLA2 inh	PAD4 inh	LYPLA1 inh	RBBP9 inhibitor	Fam108B counter	PME-1 inh	others
O=C(COC(=O)CC1CCS(=O)(=O)C1)Nc1ccc(F)cc1 (stereo not drawn)	·	-1	·	·	·	·
O=C(NCc1cccc(Cl)c1)c1ccc(N2CC3CC(C2)c2cccc(=O)n2C3)c(NC(=O)c2cccnc2)c1 (stereo not drawn)	10	-2	-3	·	3	-1
Cc1onc(NC(=O)NC(=O)c2c(Cl)cccc2Cl)c1Br	2	-5	0	·	-3	26*
CCC1(C)Cc2c(sc3nc(NN)n(C)c(=O)c23)CO1 (stereo not drawn)	-3	0	-6	-8	2	37*
Cc1cc(C(=O)N2CCCC(N3CCN(c4cccc(C(F)(F)F)c4)CC3)C2)no1 (stereo not drawn)	15	-1	0	·	4	-2
Cc1ccc(S(=O)(=O)NC(=O)COc2cc(C)ccc2C(C)C)cc1	-2	-4	-4	·	-1	-4
NC(=O)CN1CCN(c2cccc(Cl)c2)CC1	-4	-1	-2	-10	2	2
CNC(=O)c1c(NC(=O)c2ccc(S(=O)(=O)N3CCCC3)cc2)sc2c1CCN(C(C)C)C2	5	-2	-2	·	3	34*
NC(N)=N/N=C/c1ccc(OCc2ccc(Cl)cc2)cc1	4	0	-2	19*	-3	3	RBBP9 inh conf=6
O=C1c2ccccc2-c2onc3ccc(N4CCCC4)c1c23	·	·	·	46*	·	·	RBBP9 inh conf=16*
O=C(NNC(=O)c1cc(O)c(O)c(O)c1)NC1CCCCC1	4	2	1	14*	4	5	RBBP9 inh conf=23*
Cc1ccc(C(=O)CSC2=C(C#N)C(c3ccco3)C3=C(CCCC3=O)N2)cc1 (stereo not drawn)	2	-1	-1	-4	-2	32*
CCOC(=O)c1cc(-c2ccc(C)cc2)n(CCC(=O)NCCCOC)c1C	-4	-3	-2	15*	1	0	RBBP9 inh conf=2
Cc1nn(-c2ccccc2)nc1C(=O)c1c(C)[nH]n(-c2ccccc2)c1=O	6	-1	0	15*	-5	1	RBBP9 inh conf=1
Brc1ccc(N=NNc2ccccc2)cc1	1	0	-3	·	3	33*
O=C(NCCC1=CCCCC1)C1CCN(S(=O)(=O)c2cccs2)CC1	0	1	1	-10	-1	28*
CCn1c(SC2CCOC2=O)nnc1-c1ccc(Cl)cc1 (stereo not drawn)	11	2	4	-1	4	-4
Cc1cc(N/N=C/c2ccccc2O)nc(-c2ccccc2O)n1	-11	-8	-19	-32	19*	19
O=C(Nc1ccccc1)c1cccc(C(=O)Nc2ccccc2)n1	-2	-4	-5	·	0	0
Cn1c(N/N=C/c2c[nH]c3ccccc23)nc2ccccc21	-1	-6	-3	3	4	30*
